Assays:
[1] = test system: Trypanosoma brucei rhodesiense; test: Antiparasitic activity against Trypanosoma brucei rhodesiense STIB900 in blood; assay type: functional, organism-based
Summary of the method: (§1)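 Microplate assay at pH 7.4. Organisms: L. donovani MHOM-ET-67/L82, T. b. rhodesiense STIB900, T. cruzi Tulahuen C4. Cytotoxicity used rat skeletal myoblast L-6 cells. Compounds were tested in duplicate at […], and actives were retested in duplicate down to 3.5 nM. IC50 was taken from sigmoidal inhibition curves. Reference standards: miltefosine (L. donovani), melarsoprol (T. b. rhodesiense), benznidazole (T. cruzi), podophyllotoxin (L-6).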

L6 = test: Cytotoxicity against rat L6 cells; assay type: cell-based
[2] = test system: Trypanosoma brucei rhodesiense; test: Antiparasitic activity against Trypanosoma brucei rhodesiense STIB900 in procyclic stage; assay type: functional, organism-based
Leishmania donovani = test: Antiparasitic activity against Leishmania donovani MHOM-ET-67/L82 in amastigotes stage; assay type: functional, organism-based; summary of the method: as §1
Trypanosoma cruzi = test: Antiparasitic activity against Trypanosoma cruzi Tulahuen C4 in amastigotes stage
Plasmodium falciparum = test: Antiparasitic activity against chloroquine, pyrimethamine-resistant Plasmodium falciparum K1 erythrocyte stage

| SMILES | IC50 [1] [µM] | IC50 (L6) [µM] | IC50 [2] [µM] | IC50 (Leishmania donovani) [µM] | IC50 (Trypanosoma cruzi) [µM] | IC50 (Plasmodium falciparum) [µM] |
| --- | --- | --- | --- | --- | --- | --- |
| CCc1ccc(C(=O)CC(=O)C2CCOCC2)cc1 | 20.9 | 202 | 3.4 | 9.8 | 54.9 | > 19 |
| O=C(CC(=O)c1ccc(Oc2ccccc2)cc1)CN1CCOCC1 | 18.9 | 112 | 1 | 5.2 | 20.6 | > 15 |
| Nc1ccc(Oc2ccc(-c3cc(N4CCOCC4)[nH]n3)cc2)cc1 | 17.7 | > 267 | > 267 | 20.3 | > 89 | > 14 |
| Nc1ccc(-n2nc(-c3ccc(Oc4ccccc4)cc3)cc2N2CCOCC2)cc1 | 10.3 | 61.6 | 61.7 | 10.5 | 22 | 6.5 |
| c1ccc(Oc2ccc(-c3cc(N4CCNCC4)[nH]n3)cc2)cc1 | 1.1 | 18 | 4.7 | 25.8 | 9.5 | 6.6 |
| CCc1ccc(-c2cc(C3CCOCC3)[nH]n2)cc1 | 28.6 | 165 | 7.8 | 15.1 | 114 | > 19 |
| c1ccc(Oc2ccc(-c3cc(C4CCOCC4)[nH]n3)cc2)cc1 | 3.2 | 89.6 | 43 | 6.4 | 59 | > 15 |
| O=[N+]([O-])c1ccc(Oc2ccc(-c3cc(N4CCOCC4)[nH]n3)cc2)cc1 | 4.4 | > 245 | 93.4 | 22.3 | > 81 | > 13 |
| CSC(=CC(=O)c1ccc([N+](=O)[O-])cc1)SC | 224 | 40.5 | > 334 | 20.2 | 54.6 | > 18 |
| CSC(=CC(=O)c1ccc(Oc2ccccc2)cc1)SC | 51.4 | 34.5 | 16.6 | 9.7 | 24.4 | > 15 |
| c1ccc(Oc2ccc(-c3cc(N4CCOCC4)[nH]n3)cc2)cc1 | 1 | 61.6 | 40.7 | 8 | 52 | > 15 |
| c1ccc(Oc2ccc(-c3cc(N4CCOCC4)on3)cc2)cc1 | 5.9 | 172 | 75.2 | 12.7 | 46.5 | 10.5 |
| O=[N+]([O-])c1ccc(-n2nc(-c3ccc(Oc4ccccc4)cc3)cc2N2CCOCC2)cc1 | 28.8 | > 203 | > 203 | 4.8 | > 67 | 3.7 |
| CC(C)(C)OC(=O)N1CCN(c2cc(-c3ccc(Oc4ccccc4)cc3)n[nH]2)CC1 | 2.9 | 30 | 17.6 | 2.3 | 12.8 | 8.1 |
| c1ccc(Oc2ccc(-c3cc(CN4CCOCC4)[nH]n3)cc2)cc1 | 4.1 | 150 | 54.9 | 15.6 | 45.3 | > 14 |
| O=C(CC(=O)C1CCOCC1)c1ccc(Oc2ccccc2)cc1 | 25.8 | 231 | 1.8 | 4.6 | 54.6 | > 15 |
| CSC(=CC(=O)c1ccc(Oc2ccc([N+](=O)[O-])cc2)cc1)SC | 45.9 | 156 | > 249 | 5.7 | > 83 | > 13 |
| O=C(Cn1ccnc1[N+](=O)[O-])NCc1ccccc1 [BENZNIDAZOLE] |  |  |  |  | 2.13 |  |
| Nc1nc(N)nc(Nc2ccc([As]3SCC(CO)S3)cc2)n1 (stereo unspecified) [MELARSOPROL] | 0.01 |  | 0.13 |  |  |  |
| CCCCCCCCCCCCCCCCOP(=O)([O-])OCC[N+](C)(C)C [MILTEFOSINE] |  |  |  | 0.26 |  |  |

Source: ChEMBL document CHEMBL1138251, “Synthesis and evaluation of antiparasitic activities of new 4-[5-(4-phenoxyphenyl)-2H-pyrazol-3-yl]morpholine derivatives” (J Med Chem, 2007)
